Test results as given in ChEMBL document CHEMBL4396900, “Extending Cross Metathesis To Identify Selective HDAC Inhibitors: Synthesis, Biological Activities, and Modeling” (ACS Med Chem Lett, 2019).
Values belong to the compound of their own block, whether it stands above or below them. Activity calls are given as the source filed them. The calls are words filed in the database; no cut-off is given here.

Key:
Histone deacetylase = type: cell-based, Homo sapiens
[1] = target: NAD-dependent protein deacetylase sirtuin-2 (Homo sapiens, UniProt Q8IXJ6); test: Inhibition of human recombinant sirtuin 2 using fluoro-lysine sirtuin 2 deacetylase substrate measured after 60 mins by fluorimetry assay
NAD-dependent protein deacetylase sirtuin-2, sequence (Q8IXJ6 whole entry): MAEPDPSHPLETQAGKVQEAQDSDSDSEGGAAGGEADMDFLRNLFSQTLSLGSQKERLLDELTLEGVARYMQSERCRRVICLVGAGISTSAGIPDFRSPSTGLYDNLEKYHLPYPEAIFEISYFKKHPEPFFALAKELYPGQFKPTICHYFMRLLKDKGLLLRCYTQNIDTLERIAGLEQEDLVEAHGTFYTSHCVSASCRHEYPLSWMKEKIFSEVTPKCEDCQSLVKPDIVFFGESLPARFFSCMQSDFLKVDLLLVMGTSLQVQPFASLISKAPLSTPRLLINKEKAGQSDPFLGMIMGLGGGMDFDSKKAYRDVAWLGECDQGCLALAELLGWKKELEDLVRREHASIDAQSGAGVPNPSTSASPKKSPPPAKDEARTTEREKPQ

Histone deacetylase 9 = Histone deacetylase 9 (Homo sapiens, UniProt Q9UKV0); test: Inhibition of human recombinant HDAC9 using fluorogenic HDAC substrate class 2a measured after 30 mins by fluorimetry assay
A549 = test: cells; type: functional, cell-based; conditions: Homo sapiens, A549, 72 h
Histone deacetylase 4 [2] = target: T1, Histone deacetylase 4 (Homo sapiens, UniProt P56524); test: Inhibition of human recombinant HDAC4 using fluorogenic HDAC substrate class 2a measured after 30 mins by fluorimetry assay
T1 sequence (P56524 whole entry): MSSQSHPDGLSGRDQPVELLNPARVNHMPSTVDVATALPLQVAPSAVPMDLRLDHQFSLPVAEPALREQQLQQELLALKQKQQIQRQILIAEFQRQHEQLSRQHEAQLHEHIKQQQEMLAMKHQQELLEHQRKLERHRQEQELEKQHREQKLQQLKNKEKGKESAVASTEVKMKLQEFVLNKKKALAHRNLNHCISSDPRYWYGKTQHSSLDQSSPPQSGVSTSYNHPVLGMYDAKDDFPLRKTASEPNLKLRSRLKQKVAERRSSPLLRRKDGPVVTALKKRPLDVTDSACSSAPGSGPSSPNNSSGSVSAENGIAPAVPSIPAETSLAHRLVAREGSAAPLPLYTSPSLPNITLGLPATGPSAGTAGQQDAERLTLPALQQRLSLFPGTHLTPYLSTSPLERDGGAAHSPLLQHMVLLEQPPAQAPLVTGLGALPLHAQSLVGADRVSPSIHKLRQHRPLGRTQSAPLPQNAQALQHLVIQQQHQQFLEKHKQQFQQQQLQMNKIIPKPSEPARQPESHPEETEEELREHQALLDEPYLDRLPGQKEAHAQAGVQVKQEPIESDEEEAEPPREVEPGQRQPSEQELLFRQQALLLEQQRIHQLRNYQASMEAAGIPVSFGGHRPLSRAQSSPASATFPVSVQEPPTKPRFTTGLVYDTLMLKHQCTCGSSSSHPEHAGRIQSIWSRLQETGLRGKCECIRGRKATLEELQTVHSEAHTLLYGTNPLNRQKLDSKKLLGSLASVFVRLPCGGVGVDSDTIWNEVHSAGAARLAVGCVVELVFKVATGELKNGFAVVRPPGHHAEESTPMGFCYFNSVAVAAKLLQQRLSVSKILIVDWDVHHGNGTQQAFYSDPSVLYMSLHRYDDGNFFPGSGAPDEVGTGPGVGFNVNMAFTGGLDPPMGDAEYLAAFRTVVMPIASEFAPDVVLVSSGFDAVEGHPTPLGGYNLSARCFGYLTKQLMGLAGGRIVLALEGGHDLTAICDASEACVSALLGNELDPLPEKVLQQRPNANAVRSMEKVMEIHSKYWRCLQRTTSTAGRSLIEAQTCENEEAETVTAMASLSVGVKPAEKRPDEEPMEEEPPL

[3] = target: T2, Protein deacetylase HDAC6 (Homo sapiens) (UniProt Q9UBN7); test: Inhibition of HDAC6 in human Meso163 cells assessed as increase in histone H3 acetylation at 20 uM measured after 6 to 20 hrs by Western blot analysis; type: cell-based
T2 sequence (whole entry): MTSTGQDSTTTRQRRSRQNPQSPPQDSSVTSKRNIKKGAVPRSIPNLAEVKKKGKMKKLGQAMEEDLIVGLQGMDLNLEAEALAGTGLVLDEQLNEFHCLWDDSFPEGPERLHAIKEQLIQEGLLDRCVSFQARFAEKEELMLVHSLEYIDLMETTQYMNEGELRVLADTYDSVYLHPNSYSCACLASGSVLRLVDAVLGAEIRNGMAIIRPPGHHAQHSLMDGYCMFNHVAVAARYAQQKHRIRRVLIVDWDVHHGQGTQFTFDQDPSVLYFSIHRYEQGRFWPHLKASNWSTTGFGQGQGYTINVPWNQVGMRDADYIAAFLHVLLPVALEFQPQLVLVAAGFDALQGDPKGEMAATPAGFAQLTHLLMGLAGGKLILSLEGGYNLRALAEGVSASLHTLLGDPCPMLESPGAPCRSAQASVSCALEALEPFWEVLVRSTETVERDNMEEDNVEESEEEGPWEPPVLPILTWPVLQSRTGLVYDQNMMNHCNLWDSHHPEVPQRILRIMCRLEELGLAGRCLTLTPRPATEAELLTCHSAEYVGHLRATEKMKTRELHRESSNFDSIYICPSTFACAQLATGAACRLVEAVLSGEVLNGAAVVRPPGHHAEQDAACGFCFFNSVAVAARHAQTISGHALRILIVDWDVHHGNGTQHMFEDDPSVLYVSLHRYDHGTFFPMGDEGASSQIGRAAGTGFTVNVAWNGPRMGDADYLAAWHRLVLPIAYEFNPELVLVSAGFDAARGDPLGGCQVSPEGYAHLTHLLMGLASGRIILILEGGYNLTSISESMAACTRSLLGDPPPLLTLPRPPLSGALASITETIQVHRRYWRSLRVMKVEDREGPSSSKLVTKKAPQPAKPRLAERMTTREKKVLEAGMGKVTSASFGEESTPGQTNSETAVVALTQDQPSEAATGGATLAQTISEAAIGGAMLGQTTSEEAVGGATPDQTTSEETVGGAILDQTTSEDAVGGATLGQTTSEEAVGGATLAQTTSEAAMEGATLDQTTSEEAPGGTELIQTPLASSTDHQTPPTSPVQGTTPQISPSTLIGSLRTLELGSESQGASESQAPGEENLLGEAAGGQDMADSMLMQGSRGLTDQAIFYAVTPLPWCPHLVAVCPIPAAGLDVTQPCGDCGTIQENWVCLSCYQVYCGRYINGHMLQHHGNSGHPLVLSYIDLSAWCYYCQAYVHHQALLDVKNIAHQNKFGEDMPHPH
Outline: (§1)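 Meso 163 mesothelioma and A549 lung adenocarcinoma cells exposed to agent for 6 or 20 h; histone H3 and alpha-tubulin acetylation analysed by western blot with molecular-weight markers.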

[4] = target: Histone deacetylase 8 (Homo sapiens) (UniProt Q9BY41); test: Inhibition of human recombinant HDAC8 at 10 uM using fluorogenic HDAC substrate measured after 60 mins by fluorimetry assay relative to control
[5] = target: T2, Protein deacetylase HDAC6 (Homo sapiens); test: Inhibition of HDAC6 in human A549 cells assessed as upregulation of semaphorin 3F mRNA expression at 20 uM after 24 hrs by RT-Sybr green PCR analysis; type: cell-based
Outline: (§2)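 Meso 163 and A549 cells treated for 24 h; E-cadherin, Sema-3F and p21 mRNA quantified by real-time PCR; means ± S.E.M. of four independent experiments.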

Histone deacetylase 5 [6] = target: T3, Histone deacetylase 5 (Homo sapiens, UniProt Q9UQL6); test: Inhibition of human recombinant HDAC5 at 10 uM using fluorogenic HDAC substrate class 2a measured after 30 mins by fluorimetry assay relative to control
T3 sequence (Q9UQL6 whole entry): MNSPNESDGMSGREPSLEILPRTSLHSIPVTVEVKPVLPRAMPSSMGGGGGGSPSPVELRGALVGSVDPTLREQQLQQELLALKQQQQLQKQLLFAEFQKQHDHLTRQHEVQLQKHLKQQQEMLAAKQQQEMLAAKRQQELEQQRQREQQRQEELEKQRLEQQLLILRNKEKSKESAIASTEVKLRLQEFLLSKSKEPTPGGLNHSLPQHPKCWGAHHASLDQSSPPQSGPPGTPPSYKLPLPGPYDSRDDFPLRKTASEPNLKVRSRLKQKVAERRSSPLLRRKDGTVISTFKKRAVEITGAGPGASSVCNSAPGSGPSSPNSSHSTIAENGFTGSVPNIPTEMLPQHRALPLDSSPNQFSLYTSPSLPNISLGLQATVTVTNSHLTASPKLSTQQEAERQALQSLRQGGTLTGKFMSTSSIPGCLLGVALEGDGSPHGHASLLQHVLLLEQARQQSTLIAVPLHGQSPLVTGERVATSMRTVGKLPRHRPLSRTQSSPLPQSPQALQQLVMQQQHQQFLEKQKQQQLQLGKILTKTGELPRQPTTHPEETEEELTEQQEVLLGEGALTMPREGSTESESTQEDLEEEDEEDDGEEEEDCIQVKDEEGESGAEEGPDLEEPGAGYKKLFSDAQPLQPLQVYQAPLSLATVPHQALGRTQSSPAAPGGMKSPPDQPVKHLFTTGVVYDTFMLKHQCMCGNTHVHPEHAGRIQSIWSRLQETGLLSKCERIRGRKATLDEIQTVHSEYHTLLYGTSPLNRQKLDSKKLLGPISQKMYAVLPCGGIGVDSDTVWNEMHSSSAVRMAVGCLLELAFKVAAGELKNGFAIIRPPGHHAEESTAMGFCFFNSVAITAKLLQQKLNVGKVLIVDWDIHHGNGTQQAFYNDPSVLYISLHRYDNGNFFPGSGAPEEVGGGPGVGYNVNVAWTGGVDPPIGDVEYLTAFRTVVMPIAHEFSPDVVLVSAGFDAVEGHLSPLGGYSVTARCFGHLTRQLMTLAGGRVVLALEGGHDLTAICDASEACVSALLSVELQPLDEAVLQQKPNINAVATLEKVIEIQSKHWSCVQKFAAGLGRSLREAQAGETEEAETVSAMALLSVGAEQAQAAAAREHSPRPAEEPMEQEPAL

Histone deacetylase 2 [7] = target: T4, Histone deacetylase 2 (Homo sapiens, UniProt Q92769); test: Inhibition of human recombinant HDAC2 using fluorogenic HDAC substrate measured after 15 mins by fluorimetry assay
T4 sequence (Q92769 whole entry): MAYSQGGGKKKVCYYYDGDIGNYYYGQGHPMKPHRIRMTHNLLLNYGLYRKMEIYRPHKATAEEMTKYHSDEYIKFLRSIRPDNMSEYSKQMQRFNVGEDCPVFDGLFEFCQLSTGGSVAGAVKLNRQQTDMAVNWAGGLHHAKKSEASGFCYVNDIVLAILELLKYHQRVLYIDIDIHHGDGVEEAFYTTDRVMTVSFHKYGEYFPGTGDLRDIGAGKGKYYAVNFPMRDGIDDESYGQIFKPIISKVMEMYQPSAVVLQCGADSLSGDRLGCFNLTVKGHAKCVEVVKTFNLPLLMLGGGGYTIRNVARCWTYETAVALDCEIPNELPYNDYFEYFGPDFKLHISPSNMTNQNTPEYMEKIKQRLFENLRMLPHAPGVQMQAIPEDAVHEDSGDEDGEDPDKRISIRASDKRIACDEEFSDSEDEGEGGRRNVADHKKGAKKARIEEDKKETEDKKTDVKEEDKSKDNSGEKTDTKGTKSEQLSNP

[8] = target: T2, Protein deacetylase HDAC6 (Homo sapiens); test: Inhibition of HDAC6 in human Meso163 cells assessed as upregulation of E-cadherin mRNA expression at 20 uM after 24 hrs by RT-Sybr green PCR analysis; type: cell-based
Outline: as §2

Histone deacetylase 5 [9] = target: T3, Histone deacetylase 5; test: Inhibition of human recombinant HDAC5 using fluorogenic HDAC substrate class 2a measured after 30 mins by fluorimetry assay
[10] = target: T2, Protein deacetylase HDAC6 (Homo sapiens); test: Inhibition of HDAC6 in human Meso163 cells assessed as upregulation of p21 mRNA expression at 20 uM after 24 hrs by RT-Sybr green PCR analysis; type: cell-based
Outline: as §2

[11] = target: NAD-dependent protein deacetylase sirtuin-3, mitochondrial (Homo sapiens) (UniProt Q9NTG7); test: Inhibition of human recombinant sirtuin 3 at 10 uM using fluoro-lysine sirtuin 2 deacetylase substrate measured after 45 mins by fluorimetry assay relative to control
Histone deacetylase 4 [12] = target: T1, Histone deacetylase 4; test: Inhibition of human recombinant HDAC4 at 10 uM using fluorogenic HDAC substrate class 2a measured after 30 mins by fluorimetry assay relative to control
Homo sapiens [13] = species on record: Homo sapiens; test: Selectivity ratio of IC50 for human recombinant HDAC2 to IC50 for human recombinant HDAC6
cells [14] = type: functional, cell-based; conditions: Homo sapiens, 72 h
Histone deacetylase 3 [15] = target: T5, Histone deacetylase 3 (Homo sapiens, UniProt O15379)
T5 sequence (O15379 whole entry): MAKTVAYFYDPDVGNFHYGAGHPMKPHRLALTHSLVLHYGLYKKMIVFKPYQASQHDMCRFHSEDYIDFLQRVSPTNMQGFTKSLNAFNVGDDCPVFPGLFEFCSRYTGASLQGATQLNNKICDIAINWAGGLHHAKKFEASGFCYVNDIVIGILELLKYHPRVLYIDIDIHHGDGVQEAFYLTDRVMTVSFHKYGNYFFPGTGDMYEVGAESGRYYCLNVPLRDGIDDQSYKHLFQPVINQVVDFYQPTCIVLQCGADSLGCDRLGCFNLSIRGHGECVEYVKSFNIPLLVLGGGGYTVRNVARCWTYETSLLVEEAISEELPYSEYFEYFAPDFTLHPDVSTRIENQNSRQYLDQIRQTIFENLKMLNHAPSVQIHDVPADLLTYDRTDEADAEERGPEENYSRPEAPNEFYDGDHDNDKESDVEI

Homo sapiens [16] = species on record: Homo sapiens; test: Selectivity ratio of IC50 for human recombinant HDAC3 to IC50 for human recombinant HDAC6
Homo sapiens [17] = species on record: Homo sapiens; test: Selectivity ratio of IC50 for human recombinant HDAC10 to IC50 for human recombinant HDAC6
Histone deacetylase 8 = Histone deacetylase 8 (Homo sapiens, UniProt Q9BY41); test: Inhibition of human recombinant HDAC8 using fluorogenic HDAC substrate measured after 60 mins by fluorimetry assay
[18] = target: T2, Protein deacetylase HDAC6 (Homo sapiens); test: Inhibition of human recombinant HDAC6 at 10 uM using fluorogenic HDAC substrate measured after 30 mins by fluorimetry assay relative to control
Histone deacetylase 11 = Histone deacetylase 11 (Homo sapiens, UniProt Q96DB2); test: Inhibition of human recombinant HDAC11 using fluorogenic HDAC substrate class 2a measured after 30 mins by fluorimetry assay
[19] = target: T2, Protein deacetylase HDAC6 (Homo sapiens); test: Inhibition of HDAC6 in human Meso163 cells assessed as increase in alpha tubulin acetylation at 20 uM measured after 6 to 20 hrs by Western blot analysis; type: cell-based
Outline: as §1

[20] = target: NAD-dependent protein deacetylase sirtuin-1 (Homo sapiens) (UniProt Q96EB6); test: Inhibition of human recombinant sirtuin 1 at 10 uM using fluorogenic HDAC substrate measured after 20 mins by fluorimetry assay relative to control
[21] = target: Protein deacetylase HDAC6 (Homo sapiens, UniProt Q9UBN7); test: Inhibition of human recombinant HDAC6 using fluorogenic HDAC substrate measured after 30 mins by fluorimetry assay
[22] = target: Polyamine deacetylase HDAC10 (Homo sapiens) (UniProt Q969S8); test: Inhibition of human recombinant HDAC10 at 10 uM using fluorogenic HDAC substrate measured after 45 mins by fluorimetry assay relative to control
Histone deacetylase 2 [23] = target: T4, Histone deacetylase 2; test: Inhibition of human recombinant HDAC2 at 10 uM using fluorogenic HDAC substrate measured after 15 mins by fluorimetry assay relative to control
[24] = target: T2, Protein deacetylase HDAC6 (Homo sapiens); test: Inhibition of HDAC6 in human A549 cells assessed as upregulation of E-cadherin mRNA expression at 20 uM after 24 hrs by RT-Sybr green PCR analysis; type: cell-based
Outline: as §2

[25] = target: Polyamine deacetylase HDAC10 (Homo sapiens, UniProt Q969S8); test: Inhibition of human recombinant HDAC10 using fluorogenic HDAC substrate measured after 45 mins by fluorimetry assay
cells [26] = type: functional, cell-based; conditions: Homo sapiens, 72 h; remark: listed apart in the source
Histone deacetylase 3 [27] = target: T5, Histone deacetylase 3; test: Inhibition of human recombinant HDAC3 at 10 uM using fluorogenic HDAC substrate measured after 10 mins by fluorimetry assay relative to control
[28] = target: T2, Protein deacetylase HDAC6 (Homo sapiens); test: Inhibition of HDAC6 in human A549 cells assessed as increase in histone H3 acetylation at 20 uM measured after 6 to 20 hrs by Western blot analysis; type: cell-based
Outline: as §1

[29] = target: Histone deacetylase 11 (Homo sapiens) (UniProt Q96DB2); test: Inhibition of human recombinant HDAC11 at 10 uM using fluorogenic HDAC substrate class 2a measured after 30 mins by fluorimetry assay relative to control
Histone deacetylase 7 = Histone deacetylase 7 (Homo sapiens, UniProt Q8WUI4); test: Inhibition of human recombinant HDAC7 using fluorogenic HDAC substrate class 2a measured after 45 mins by fluorimetry assay
Histone deacetylase 7, sequence (Q8WUI4 whole entry): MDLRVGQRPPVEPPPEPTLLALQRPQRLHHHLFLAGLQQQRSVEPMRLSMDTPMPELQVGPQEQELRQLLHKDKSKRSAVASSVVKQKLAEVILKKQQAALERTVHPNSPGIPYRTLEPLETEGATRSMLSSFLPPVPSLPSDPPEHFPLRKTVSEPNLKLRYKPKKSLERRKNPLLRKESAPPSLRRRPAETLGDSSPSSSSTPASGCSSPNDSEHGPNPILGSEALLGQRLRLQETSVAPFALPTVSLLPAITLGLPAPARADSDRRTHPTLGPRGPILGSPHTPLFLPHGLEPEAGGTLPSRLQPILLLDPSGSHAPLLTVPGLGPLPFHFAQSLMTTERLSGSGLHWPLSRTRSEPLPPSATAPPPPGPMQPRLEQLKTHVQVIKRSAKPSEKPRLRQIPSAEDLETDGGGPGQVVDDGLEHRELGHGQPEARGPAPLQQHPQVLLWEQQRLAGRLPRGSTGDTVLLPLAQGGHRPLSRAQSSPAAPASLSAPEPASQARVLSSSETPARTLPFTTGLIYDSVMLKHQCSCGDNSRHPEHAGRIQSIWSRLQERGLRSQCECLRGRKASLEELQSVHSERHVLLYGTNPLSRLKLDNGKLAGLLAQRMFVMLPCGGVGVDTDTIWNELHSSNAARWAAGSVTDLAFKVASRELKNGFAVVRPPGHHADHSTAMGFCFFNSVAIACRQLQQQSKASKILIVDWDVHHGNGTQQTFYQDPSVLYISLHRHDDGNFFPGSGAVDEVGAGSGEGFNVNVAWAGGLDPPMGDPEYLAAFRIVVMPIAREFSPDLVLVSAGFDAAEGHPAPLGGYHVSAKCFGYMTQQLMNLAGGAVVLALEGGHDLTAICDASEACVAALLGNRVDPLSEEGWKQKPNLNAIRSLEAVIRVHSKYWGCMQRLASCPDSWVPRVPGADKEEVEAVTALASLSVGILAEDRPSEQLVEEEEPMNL

[30] = target: T2, Protein deacetylase HDAC6 (Homo sapiens); test: Inhibition of HDAC6 in human A549 cells assessed as increase in alpha tubulin acetylation at 20 uM measured after 6 to 20 hrs by Western blot analysis; type: cell-based
Outline: as §1

[31] = target: T2, Protein deacetylase HDAC6 (Homo sapiens); test: Inhibition of HDAC6 in human Meso163 cells assessed as upregulation of semaphorin 3F mRNA expression at 20 uM after 24 hrs by RT-Sybr green PCR analysis; type: cell-based
Outline: as §2

Homo sapiens [32] = species on record: Homo sapiens; test: Selectivity ratio of IC50 for human recombinant HDAC11 to IC50 for human recombinant HDAC6
Histone deacetylase 1 [33] = target: T6, Histone deacetylase 1 (Homo sapiens, UniProt Q13547); test: Inhibition of human recombinant HDAC1 using fluorogenic HDAC substrate measured after 15 mins by fluorimetry assay
T6 sequence (Q13547 whole entry): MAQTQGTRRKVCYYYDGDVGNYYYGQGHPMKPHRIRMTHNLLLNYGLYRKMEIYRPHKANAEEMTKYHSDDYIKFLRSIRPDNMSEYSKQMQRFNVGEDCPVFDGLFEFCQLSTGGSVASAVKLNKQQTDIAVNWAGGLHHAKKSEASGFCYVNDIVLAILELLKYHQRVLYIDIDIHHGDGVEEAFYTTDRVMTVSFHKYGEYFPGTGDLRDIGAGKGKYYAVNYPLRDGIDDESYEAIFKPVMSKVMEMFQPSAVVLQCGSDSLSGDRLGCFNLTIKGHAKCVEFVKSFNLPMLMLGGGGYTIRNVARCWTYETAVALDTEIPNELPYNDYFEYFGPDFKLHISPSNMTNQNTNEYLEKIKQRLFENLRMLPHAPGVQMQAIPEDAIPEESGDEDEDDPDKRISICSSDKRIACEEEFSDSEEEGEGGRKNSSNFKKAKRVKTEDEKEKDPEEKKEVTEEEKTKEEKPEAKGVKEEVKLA

Homo sapiens [34] = species on record: Homo sapiens; test: Selectivity ratio of IC50 for human recombinant HDAC1 to IC50 for human recombinant HDAC6
cells [35] = type: functional, cell-based; conditions: Homo sapiens, 72 h; remark: listed apart in the source
Histone deacetylase 1 [36] = target: T6, Histone deacetylase 1; test: Inhibition of human recombinant HDAC1 at 10 uM using fluorogenic HDAC substrate measured after 15 mins by fluorimetry assay relative to control
Homo sapiens [37] = species on record: Homo sapiens; test: Selectivity ratio of IC50 for human recombinant HDAC8 to IC50 for human recombinant HDAC6
[38] = target: T2, Protein deacetylase HDAC6 (Homo sapiens); test: Inhibition of HDAC6 in human A549 cells assessed as upregulation of p21 mRNA expression at 20 uM after 24 hrs by RT-Sybr green PCR analysis; type: cell-based
Outline: as §2

EC50 (Histone deacetylase): 8.14 µM
Compound: COC(=O)c1ccc2ccccc2c1OCCCCCCCC(=O)Nc1ccccc1N

IC50 [1]: 17 µM
Compound: Cc1ccc(C(=O)Nc2ccc(S(=O)(=O)O)c3cc(S(=O)(=O)O)cc(S(=O)(=O)O)c23)cc1NC(=O)c1cccc(NC(=O)Nc2cccc(C(=O)Nc3cc(C(=O)Nc4ccc(S(=O)(=O)O)c5cc(S(=O)(=O)O)cc(S(=O)(=O)O)c45)ccc3C)c2)c1 [SURAMIN]

IC50 (Histone deacetylase 9): Not Active | IC50 (A549): 62.4 µM | IC50 (Histone deacetylase 4 [2]): Not Active | Activity [3]: Active | inhibition [4]: 93.1% | Activity [5]: Active | inhibition (Histone deacetylase 5 [6]): 2.8% | IC50 (Histone deacetylase 2 [7]): 3.4 µM | Activity [8]: Active | IC50 (Histone deacetylase 5 [9]): Not Active | Activity [10]: Active | inhibition [11]: -8.2% | inhibition (Histone deacetylase 4 [12]): -4.8% | Ratio IC50 (Homo sapiens [13]): 17 to 37 | IC50 (cells [14]): 15.7 µM | IC50 (Histone deacetylase 3 [15]): 1 µM | Ratio IC50 (Homo sapiens [16]): 10 | Ratio IC50 (Homo sapiens [17]): 17 to 37 | IC50 (Histone deacetylase 8): 1.6 µM | inhibition [18]: 104% | IC50 (Histone deacetylase 11): 6.6 µM | Activity [19]: Active | inhibition [20]: -2.6% | IC50 [21]: 0.095 µM | inhibition [22]: 82.3% | inhibition (Histone deacetylase 2 [23]): 67.1% | Activity [24]: Active | IC50 [25]: 1.6 µM | IC50 (cells [26]): 15.6 µM | EC50 (Histone deacetylase): 7.84 µM | inhibition (Histone deacetylase 3 [27]): 87.9% | Activity [28]: Active | inhibition [29]: 57.2% | IC50 (Histone deacetylase 7): Not Active | Activity [30]: Active | Activity [31]: Active | Ratio IC50 (Homo sapiens [32]): 17 to 37 | IC50 (Histone deacetylase 1 [33]): 3.5 µM | Ratio IC50 (Homo sapiens [34]): 17 to 37 | IC50 (cells [35]): 15.9 µM | inhibition (Histone deacetylase 1 [36]): 84.7% | Ratio IC50 (Homo sapiens [37]): 17 to 37 | Activity [38]: Active
Compound: COC(=O)c1ccc2ccccc2c1OCCCCCCCC(=O)NO

IC50 (A549): 16 µM | IC50 (cells [14]): 3.9 µM | IC50 (cells [26]): 7.83 µM | IC50 (cells [35]): 15.8 µM
Compound: CC(=O)Nc1ccc(C(=O)Nc2ccccc2N)cc1 [TACEDINALINE]
